{"data": "Assay results collected from several papers", "organism": "Bacillus subtilis", "effect on": "microbial growth", "note": "Lines come from different studies, so protocols differ."}
{"Compound": "C[n+]1c(/C=C/c2c[nH]c3ccccc23)cc(/C=C2\\Sc3ccccc3N2CCCN2CCCC2)c2ccccc21.[I-]", "technique": "broth dilution", "strain": "168", "MIC": "2 µg/mL"}
{"Compound": "CC(=O)NCN1N=C(C)C(=NNn2c(-c3ccccc3)nc3ccccc3c2=O)C1=O", "technique": "broth dilution", "time": "24 h", "MIC": "59.9 µM"}
{"Compound": "O=C(O)c1ccc(-n2cc(/C=N/Nc3cccc(Br)c3)c(-c3ccc(F)cc3)n2)cc1", "strain": "ATCC6623", "MIC": "12.5 µg/mL"}
{"Compound": "CCCCCCC[P+](/C=C(/c1ccccc1)c1cc(Cl)ccc1O)(CCCCCCC)CCCCCCC", "time": "21 h", "MIC": "10 µM"}
{"Compound": "Cc1cc(/C=C2\\Sc3ccccc3N2CCCN2CCC(C)CC2)c2ccccc2[n+]1C.[I-]", "technique": "broth dilution", "strain": "168", "MIC": "1 µg/mL"}
{"Compound": "O=C(O)c1ccc(-n2cc(/C=N/N(Cc3ccccc3)c3ccccc3)c(-c3cccc(F)c3)n2)cc1", "strain": "ATCC6623", "MIC": "1.56 µg/mL"}
{"Compound": "O=C(O)CN1C(=O)/C(=C/c2c3ccccc3c(-c3ccc(N(c4ccccc4)c4ccccc4)cc3)c3ccccc23)NC1=S", "technique": "broth dilution", "strain": "ATCC6633", "MIC": "> 1000 µg/mL"}
{"Compound": "C/C=C(\\C)c1cc(OC(=O)c2c(O)c(C)c(O)c(Cl)c2/C(C)=C/C)c(C)c(O)c1C(=O)O", "technique": "broth dilution", "strain": "BS01", "MIC": "32 µg/mL"}
{"Compound": "NC[C@H]1O[C@H](O[C@H]2[C@H](O)[C@@H](O[C@H]3O[C@H](CO)[C@@H](O)[C@H](N)[C@H]3O)[C@H](N)C[C@@H]2N)[C@H](O)[C@@H](O)[C@@H]1O", "MIC": "2 to 4 µg/mL"}
{"Compound": "CCCCC[P+](/C=C(/c1ccccc1)c1cc(Cl)ccc1O)(CCCCC)CCCCC", "time": "21 h", "MIC": "~2 µM"}
{"Compound": "CCCCCCCCOC(=O)c1cc(O)c(O)c(O)c1", "technique": "broth dilution", "strain": "ATCC6633", "MIC": "12.5 to 25 µM"}
{"Compound": "O=C1NC(=S)N/C1=C\\c1c2ccccc2c(-c2ccc(N(c3ccccc3)c3ccccc3)cc2)c2ccccc12", "technique": "broth dilution", "strain": "ATCC6633", "MIC": "> 1000 µg/mL"}
{"Compound": "CCCCCCCCCCCCOC(=O)c1cc(O)c(O)c(O)c1", "technique": "broth dilution", "strain": "ATCC6633", "MIC": "25 to 50 µM"}
{"Compound": "O=C(O)c1cn(C2CC2)c2cc(N3CCNCC3)c(F)cc2c1=O", "MIC": "1.6 µg/mL"}
{"Compound": "CCC[P+](/C=C(/c1ccccc1)c1cc(Cl)ccc1O)(CCC)CCC", "time": "21 h", "MIC": "> 40 µM"}
{"Compound": "CC1=NN(CNc2ccccc2[N+](=O)[O-])C(=O)C1=NNn1c(-c2ccccc2)nc2ccccc2c1=O", "technique": "broth dilution", "time": "24 h", "MIC": "50.4 µM"}
{"Compound": "C[n+]1c(/C=C/c2ccc(O)cc2)cc(/C=C2\\Sc3ccccc3N2CCCN2CCOCC2)c2ccccc21.[I-]", "technique": "broth dilution", "strain": "168", "MIC": "4 µg/mL"}
{"Compound": "O=C(O)CN1C(=O)/C(=C/c2c3ccccc3c(-c3ccc(N(c4ccccc4)c4ccccc4)cc3)c3ccccc23)SC1=S", "technique": "broth dilution", "strain": "ATCC6633", "MIC": "> 1000 µg/mL"}
{"Compound": "Fc1ccccc1NCc1ccc(Oc2ccccn2)cc1", "MIC": "1.8 µg/mL"}
{"Compound": "CCCCCC[P+](/C=C(/c1ccccc1)c1cc(Cl)ccc1OC)(CCCCCC)CCCCCC", "time": "21 h", "MIC": "2 µM"}
{"Compound": "COc1cc(O)c2c(c1)/C=C/C[C@H](O)[C@H](O)C(=O)/C=C/C[C@H](C)OC2=O", "MIC": "> 500 µg/mL"}
{"Compound": "O=C(O)c1ccc(-n2cc(/C=N/Nc3ccc(Br)cc3)c(-c3cccc(F)c3)n2)cc1", "strain": "ATCC6623", "MIC": "12.5 µg/mL"}
{"Compound": "O=C(O)CN1C(=O)/C(=C/c2ccc(-c3ccc(N(c4ccccc4)c4ccccc4)cc3)c3ccccc23)NC1=S", "technique": "broth dilution", "strain": "ATCC6633", "MIC": "> 1000 µg/mL"}
{"Compound": "CN[C@H](CC(C)C)C(=O)N[C@H]1C(=O)N[C@@H](CC(N)=O)C(=O)N[C@H]2C(=O)N[C@H]3C(=O)N[C@H](C(=O)N[C@H](C(=O)O)c4cc(O)cc(O)c4-c4cc3ccc4O)[C@H](O)c3ccc(c(Cl)c3)Oc3cc2cc(c3O[C@@H]2O[C@H](CO)[C@@H](O)[C@H](O)[C@H]2O[C@H]2C[C@](C)(N)[C@H](O)[C@H](C)O2)Oc2ccc(cc2Cl)[C@H]1O", "technique": "broth dilution", "strain": "168", "MIC": "0.25 µg/mL"}
{"Compound": "Clc1ccc(NCc2ccc(Oc3ccccn3)cc2)cc1", "MIC": "> 6.2 µg/mL"}
{"Compound": "O=C1NC(=S)S/C1=C\\c1c2ccccc2c(-c2ccc(N(c3ccccc3)c3ccccc3)cc2)c2ccccc12", "technique": "broth dilution", "strain": "ATCC6633", "MIC": "> 1000 µg/mL"}
{"Compound": "Cc1cccc(NCc2ccc(Oc3ccccn3)cc2)c1", "MIC": "> 3.1 µg/mL"}
{"Compound": "N#Cc1ccc(N/N=C/c2cn(-c3ccc(C(=O)O)cc3)nc2-c2ccc(F)cc2)cc1", "strain": "ATCC6623", "MIC": "25 µg/mL"}
{"Compound": "c1ccc(NCc2ccc(Oc3ccccn3)cc2)cc1", "MIC": "1.6 µg/mL"}
{"Compound": "O=C1NC(=S)N/C1=C\\c1ccc(-c2ccc(N(c3ccccc3)c3ccccc3)cc2)c2ccccc12", "technique": "broth dilution", "strain": "ATCC6633", "MIC": "> 1000 µg/mL"}
{"Compound": "CC1=NN(CNC(=O)c2ccccc2)C(=O)C1=NNn1c(-c2ccccc2)nc2ccccc2c1=O", "technique": "broth dilution", "time": "24 h", "MIC": "51.9 µM"}
{"Compound": "O=C(O)c1ccc(-n2cc(/C=N/Nc3ccc(F)cc3)c(-c3ccc(F)cc3)n2)cc1", "strain": "ATCC6623", "MIC": "25 µg/mL"}
{"Compound": "NC[C@H]1O[C@H](O[C@H]2[C@H](O)[C@@H](O[C@H]3O[C@H](CO)[C@@H](O)[C@H](N)[C@H]3O)[C@H](N)C[C@@H]2N)[C@H](N)C[C@@H]1O", "strain": "168", "MIC": "1.2 µg/mL"}
{"Compound": "CN[C@H](CC(C)C)C(=O)N[C@H]1C(=O)N[C@@H](CC(N)=O)C(=O)N[C@H]2C(=O)N[C@H]3C(=O)N[C@H](C(=O)N[C@H](C(=O)O)c4cc(O)cc(O)c4-c4cc3ccc4O)[C@H](O)c3ccc(c(Cl)c3)Oc3cc2cc(c3O[C@@H]2O[C@H](CO)[C@@H](O)[C@H](O)[C@H]2O[C@H]2C[C@](C)(N)[C@H](O)[C@H](C)O2)Oc2ccc(cc2Cl)[C@H]1O", "technique": "broth dilution", "strain": "BS01", "MIC": "0.13 µg/mL"}
{"Compound": "O=C(O)c1ccc(-n2cc(/C=N/N(c3ccccc3)c3ccccc3)c(-c3ccc(F)cc3)n2)cc1", "strain": "ATCC6623", "MIC": "1.56 µg/mL"}
{"Compound": "COc1cccc(NCc2ccc(Oc3ccccn3)cc2)c1", "MIC": "1.6 µg/mL"}
{"Compound": "CN(C)[C@@H]1C(O)=C(C(N)=O)C(=O)[C@@]2(O)C(O)=C3C(=O)c4c(O)cccc4[C@@](C)(O)[C@H]3C[C@@H]12", "strain": "ATCC6633", "MIC": "2 µg/mL"}
{"Compound": "O=C(O)c1ccc(-n2cc(/C=N/Nc3cc(F)ccc3F)c(-c3ccc(F)cc3)n2)cc1", "strain": "ATCC6623", "MIC": "12.5 µg/mL"}
{"Compound": "C[n+]1c(/C=C/c2ccc(O)cc2)cc(/C=C2\\Sc3ccccc3N2CCCN2CCCC2)c2ccccc21.[I-]", "technique": "broth dilution", "strain": "168", "MIC": "16 µg/mL"}
{"Compound": "O=C(O)CN1C(=O)/C(=C/c2ccc(-c3ccc(N(c4ccccc4)c4ccccc4)cc3)c3ccccc23)SC1=S", "technique": "broth dilution", "strain": "ATCC6633", "MIC": "500 µg/mL"}
{"Compound": "COc1ccc(NCc2ccc(Oc3ccccn3)cc2)cc1", "MIC": "> 6.24 µg/mL"}
{"Compound": "O=C(O)c1ccc(-n2cc(/C=N/Nc3cccc(Cl)c3F)c(-c3ccc(F)cc3)n2)cc1", "strain": "ATCC6623", "MIC": "3.12 µg/mL"}
{"Compound": "C/C=C(\\C)c1cc(O)c(C)c(OC(=O)c2c(C)c(Cl)c(O)c(Cl)c2O)c1", "technique": "broth dilution", "strain": "BS01", "MIC": "2 µg/mL"}
{"Compound": "CSc1ccc(/C=C/c2cc(/C=C3\\Sc4ccccc4N3CCCN3CCCC3)c3ccccc3[n+]2C)cc1.[I-]", "technique": "broth dilution", "strain": "168", "MIC": "16 µg/mL"}
{"Compound": "CCCC[P+](/C=C(/c1ccccc1)c1cc(Cl)ccc1O)(CCCC)CCCC", "time": "21 h", "MIC": "10 µM"}
{"Compound": "CNC(=O)c1cc(Oc2ccc(NC(=O)Nc3ccc(Cl)c(C(F)(F)F)c3)cc2)ccn1", "strain": "168", "MIC": "5 µM"}
